Laboratory results published in ChEMBL document CHEMBL2146441, “2,6-Disubstituted imidazo[2,1-b][1,3,4]thiadiazoles: search for anticancer agents” (2012).

Assays:
Type in all cases: functional
DU-145 [1] = test: Cytotoxicity against human DU145 cells assessed as cell growth at 10^-5 M after 48 hrs by SRB assay; conditions: DU-145, 48 h, read-out: Activity
How it was run: (§1)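 NCI-60 screen: lines kept in RPMI 1640 with 5% FBS, seeded at 5000–40,000 cells/well by doubling time, preincubated 24 h at 37 °C in 5% CO2. Time-zero plates TCA-fixed at drug addition. DMSO stocks diluted in medium, 48 h exposure. Fixation in cold TCA (final 10% adherent, 16% suspension), 0.4% SRB stain, solubilised in 10 mM Tris base, A515. Percent growth computed against control and time-zero.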

[2] = Growth inhibition of human […] cells after 48 hrs by SRB assay
EKVX = test: Cytotoxicity against human EKVX cells assessed as cell growth at 10^-7 M after 48 hrs by SRB assay; conditions: read-out: Activity; how it was run: as §1
NCI-H226 [3] = test: Cytotoxicity against human NCI-H226 cells assessed as cell growth at 10^-7 M after 48 hrs by SRB assay; conditions: NCI-H226, 48 h, read-out: Activity
SNB-19 = test: Cytotoxicity against human SNB19 cells assessed as cell growth at 10^-7 M after 48 hrs by SRB assay; conditions: SNB-19, 48 h, read-out: Activity
M14 [4] = test: Cytotoxicity against human M14 cells assessed as cell growth at 10^-7 M after 48 hrs by SRB assay; conditions: M14, 48 h, read-out: Activity
MDA-MB-435 = test: Cytotoxicity against human MDA-MB-435 cells assessed as cell growth at 10^-7 M after 48 hrs by SRB assay; conditions: MDA-MB-435, 48 h, read-out: Activity
HL-60 = test: Cytotoxicity against human HL60 cells assessed as cell growth at 10^-4 M after 48 hrs by SRB assay; conditions: HL-60, 48 h, read-out: Activity
How it was run: (§2)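 NCI-60 five-dose screen. Cells were grown in RPMI 1640 with 5% FBS and seeded at 5000–40,000 cells/well according to doubling time. They were pre-incubated 24 h at 37 °C in 5% CO₂, and time-zero (Tz) plates were TCA-fixed at drug addition. Five 10-fold dilutions of DMSO stock were applied for 48 h. Read-out was SRB staining, 515 nm absorbance, with percent growth calculated versus Tz and untreated control.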

A498 = test: Cytotoxicity against human A498 cells assessed as cell growth at 10^-4 M after 48 hrs by SRB assay; conditions: A498, 48 h, read-out: Activity; how it was run: as §1
TK-10 = test: Cytotoxicity against human TK10 cells assessed as cell growth at 10^-4 M after 48 hrs by SRB assay; conditions: TK-10, 48 h, read-out: Activity
DU-145 [5] = test: Cytotoxicity against human DU145 cells assessed as cell growth at 10^-4 M after 48 hrs by SRB assay; conditions: DU-145, 48 h, read-out: Activity; how it was run: as §1
IGROV-1 = test: Cytotoxicity against human IGROV1 cells assessed as cell growth at 10^-7 M after 48 hrs by SRB assay; conditions: IGROV-1, 48 h, read-out: Activity
OVCAR-4 = test: Cytotoxicity against human OVCAR4 cells assessed as cell growth at 10^-7 M after 48 hrs by SRB assay; conditions: OVCAR-4, 48 h, read-out: Activity
ACHN = test: Cytotoxicity against human ACHN cells assessed as cell growth at 10^-7 M after 48 hrs by SRB assay; conditions: read-out: Activity; how it was run: as §1
CAKI-1 = test: Cytotoxicity against human Caki1 cells assessed as cell growth at 10^-7 M after 48 hrs by SRB assay; conditions: CAKI-1, 48 h, read-out: Activity; how it was run: as §1
[6] = Cytotoxicity against human Hs 578T cells assessed as cell growth at 10^-7 M after 48 hrs by SRB assay; conditions: read-out: Activity; how it was run: as §2
A549 [7] = test: Cytotoxicity against human A549 cells assessed as cell growth at 10^-8 M after 48 hrs by SRB assay; conditions: A549, 48 h, read-out: Activity; how it was run: as §1
M14 [8] = test: Cytotoxicity against human M14 cells assessed as cell growth at 10^-8 M after 48 hrs by SRB assay; conditions: M14, 48 h, read-out: Activity
MDA-MB-231 = test: Cytotoxicity against human MDA-MB-231 cells assessed as cell growth at 10^-8 M after 48 hrs by SRB assay; conditions: MDA-MB-231, 48 h, read-out: Activity
[9] = Cytotoxicity against human Hs 578T cells assessed as cell growth at 10^-8 M after 48 hrs by SRB assay; conditions: read-out: Activity; how it was run: as §2
MOLT-4 = test: Cytotoxicity against human MOLT4 cells assessed as cell growth at 10^-6 M after 48 hrs by SRB assay; conditions: MOLT-4, 48 h, read-out: Activity
A549 [10] = test: Cytotoxicity against human A549 cells assessed as cell growth at 10^-6 M after 48 hrs by SRB assay; conditions: A549, 48 h, read-out: Activity; how it was run: as §1
NCI-H460 = test: Cytotoxicity against human NCI-H460 cells assessed as cell growth at 10^-6 M after 48 hrs by SRB assay; conditions: NCI-H460, 48 h, read-out: Activity
HCT-116 = test: Cytotoxicity against human HCT116 cells assessed as cell growth at 10^-6 M after 48 hrs by SRB assay; conditions: HCT-116, 48 h, read-out: Activity; how it was run: as §2
SF-539 = test: Cytotoxicity against human SF539 cells assessed as cell growth at 10^-6 M after 48 hrs by SRB assay; conditions: SF-539, 48 h, read-out: Activity
OVCAR-5 = test: Cytotoxicity against human OVCAR5 cells assessed as cell growth at 10^-6 M after 48 hrs by SRB assay; conditions: OVCAR-5, 48 h, read-out: Activity
NCI-H226 [11] = test: Growth inhibition of human NCI-H226 cells after 48 hrs by SRB assay; conditions: NCI-H226, 48 h; for CC50: read-out: LC50 (the source's name)
How it was run: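 Adherent NCI-60 lines grown in RPMI 1640 with 5% FBS, seeded at 5000–40,000 cells/well, and preincubated 24 h at 37 °C, 5% CO2. Compound, stocked in DMSO, given either once at 10^-5 M or at five 10-fold dilutions for 48 h. Cells fixed with cold TCA (final 10%), stained with 0.4% SRB, and read at 515 nm. GI50 taken as 50% reduction in net protein increase versus time-zero and control plates.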

COLO = test: Growth inhibition of human COLO […] cells after 48 hrs by SRB assay
How it was run: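 Same 48 h NCI-60 five-dose SRB protocol. Adherent lines were fixed with cold TCA at 10% final; suspension lines such as CCRF-CEM were fixed with 16% final TCA. Stain was 0.4% SRB in 1% acetic acid for 10 min, solubilized in 10 mM Tris base and read at 515 nm. GI50 came from log concentration–growth curves, solving [(Ti−Tz)/(C−Tz)]×100 = 50.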

CCRF-CEM = test: Cytotoxicity against human CCRF-CEM cells assessed as cell growth at 10^-5 M after 48 hrs by SRB assay; conditions: read-out: Activity; how it was run: as §1
SR = test: Cytotoxicity against human SR cells assessed as cell growth at 10^-5 M after 48 hrs by SRB assay; conditions: read-out: Activity

Row | SMILES | growth at 10 µM (DU-145 [1]) [%] | GI50 [2] [µM] | growth at 0.1 µM (EKVX) [%] | growth at 0.1 µM (NCI-H226 [3]) [%] | growth at 0.1 µM (SNB-19) [%] | growth at 0.1 µM (M14 [4]) [%] | growth at 0.1 µM (MDA-MB-435) [%] | growth at 100 µM (HL-60) [%] | growth at 100 µM (A498) [%] | growth at 100 µM (TK-10) [%] | growth at 100 µM (DU-145 [5]) [%] | growth at 0.1 µM (IGROV-1) [%] | growth at 0.1 µM (OVCAR-4) [%] | growth at 0.1 µM (ACHN) [%] | growth at 0.1 µM (CAKI-1) [%] | growth at 0.1 µM [6] [%] | growth at 0.01 µM (A549 [7]) [%] | growth at 0.01 µM (M14 [8]) [%] | growth at 0.01 µM (MDA-MB-231) [%] | growth at 0.01 µM [9] [%] | also measured
1 | COc1ccc(-c2nn3cc(-c4cccc(N)c4)nc3s2)cc1 | 41 | 2.33 | 72 | 80 | 90 | 101 | 88 | -14 | -67 | -30 | -41 | 93 | 92 | 105 | 76 | 84 | 106 | 101 | 85 | 90 | growth at 1 µM (MOLT-4): 76%; growth at 1 µM (A549 [10]): 95%; growth at 1 µM (NCI-H460): 76%; growth at 1 µM (HCT-116): 90%; growth at 1 µM (SF-539): 91%; growth at 1 µM (OVCAR-5): 90%; GI50 (NCI-H226 [11]): 1.53 µM; TGI (NCI-H226 [11]): 16.2 µM; CC50 (NCI-H226 [11]): 71.6 µM; GI50 (COLO): 7.08 µM; LC50 (COLO): 86 µM; TGI (COLO): 26.7 µM; growth at 10 µM (CCRF-CEM): 10%; growth at 10 µM (SR): 26%
2 | COc1ccc(-c2nn3cc(-c4ccc(O)cc4O)nc3s2)cc1 | 27 | 1.92 | 92 | 88 | 92 | 96 | 91 | -25 | -37 | -21 | 2 | 94 | 88 | 101 | 90 | 93 | 96 | 96 | 99 | 95 | growth at 1 µM (MOLT-4): 78%; growth at 1 µM (A549 [10]): 86%; growth at 1 µM (NCI-H460): 75%; growth at 1 µM (HCT-116): 86%; growth at 1 µM (SF-539): 97%; growth at 1 µM (OVCAR-5): 84%; GI50 (NCI-H226 [11]): 1.43 µM; TGI (NCI-H226 [11]): 6.95 µM; CC50 (NCI-H226 [11]): > 100 µM; GI50 (COLO): 5.82 µM; LC50 (COLO): > 100 µM; TGI (COLO): 36.8 µM; growth at 10 µM (CCRF-CEM): 40%; growth at 10 µM (SR): 6%
